# Assay outcomes: PubChem BioAssay, several laboratories
# PAFAH1B3 inh: blocks human PAF acetylhydrolase 1B catalytic subunit 3; Q15102; recombinant PAFAH1B3, FP-rhodamine probe, fluorescence polarization; inhibition, % at 3.39 µM; hit rate 0.28% among 340,000;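 active = inhibition above the screen-wide average of all tested compounds plus 3 SD, cut at about 25% in these data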;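 also: 0% = enzyme with DMSO only and 100% = wells lacking PAFAH1B3 protein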
# Target sequence (Q15102 whole entry, looked up): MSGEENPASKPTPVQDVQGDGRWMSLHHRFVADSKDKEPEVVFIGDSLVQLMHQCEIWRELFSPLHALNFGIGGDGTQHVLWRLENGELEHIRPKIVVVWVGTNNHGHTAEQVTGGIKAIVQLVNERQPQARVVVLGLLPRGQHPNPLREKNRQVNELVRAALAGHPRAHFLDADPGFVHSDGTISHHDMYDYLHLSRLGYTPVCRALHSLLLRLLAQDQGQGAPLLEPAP
# Apaf1 inhib: blocks human Apaf-1 apoptosome activity; hit rate 0.71% among 330,000; AID 489030; O14727; inhibition, % at 20 µM; reconstituted apoptosome caspase-3 activity, DEVD-Rh110 fluorescence; active = inhibition of at least 40% at 20 µM;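 also: plate controls were DMSO wells for no effect and DEVD-CHO caspase inhibitor wells for full effect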
#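 System: Apoptosome proteins | Medium: Hepes pH 7.5 with detergent and BSA | Also added: Cytochrome c trigger plus (Z-DEVD)2-Rh110 caspase-3 substrate | Incubation: 30 min compound preincubation, 50 min activation, room temperature | Detection: Rhodamine 110 fluorescence at Ex 480/Em 540 nm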
# PAFAH2 inh: PAFAH2 (human) inhibition; hit rate 0.99% among 340,000; recombinant PAFAH2, FP-rhodamine activity probe, fluorescence polarization; Q99487; inhibition, % at 3.39 µM;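 active = inhibition above the mean over all tested compounds plus 3 SD, cut at about 30% in these data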;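 also: inhibitors block probe labeling of enzyme so polarization drops; 0% = enzyme with DMSO and 100% = wells lacking PAFAH2 protein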
# PAFAH1B2 inh: blocks human PAF acetylhydrolase 1b catalytic subunit 2 | P68402 | recombinant PAFAH1B2, FP-rhodamine activity probe, fluorescence polarization | inhibition, % at 3.39 µM | hit rate 1.2% among 340,000 | AID 492953;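 active = inhibition above the mean of all tested compounds plus 3 SD, cut at about 24% in these data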;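 also: 0% = enzyme with DMSO and 100% = wells lacking PAFAH1B2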
# TDP2 absorb: blocks human TDP2 phosphodiesterase activity; O95551; recombinant TDP2, T5PNP hydrolysis, p-nitrophenol absorbance 415 nm; inhibition, % at 12.8 µM; hit rate 0.34% among 370,000; AID 720702;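 active = inhibition above the mean of all tested compounds plus 3 SD, set per campaign, cut at about 25% in these data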;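 also: 0% = DMSO with enzyme and 100% = buffer with substrate but no TDP2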
# Target sequence (O95551 whole entry, looked up): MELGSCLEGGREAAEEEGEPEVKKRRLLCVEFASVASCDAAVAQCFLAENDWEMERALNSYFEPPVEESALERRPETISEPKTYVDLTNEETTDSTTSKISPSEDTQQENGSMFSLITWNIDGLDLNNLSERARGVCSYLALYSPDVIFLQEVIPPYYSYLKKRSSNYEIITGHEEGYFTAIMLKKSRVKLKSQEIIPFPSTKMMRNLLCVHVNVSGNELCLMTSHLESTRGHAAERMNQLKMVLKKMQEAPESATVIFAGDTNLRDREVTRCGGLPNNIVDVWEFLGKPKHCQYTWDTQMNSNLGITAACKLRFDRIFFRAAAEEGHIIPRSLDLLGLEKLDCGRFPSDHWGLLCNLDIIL
#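 Assay system: recombinant human TDP2 / Reagent: T5PNP substrate at 5 mM, a TopII-DNA adduct mimic / Measured by: epi absorbance from released p-nitrophenol / Evaluation: % inhibition relative to enzyme-containing and enzyme-free wells / Control set: enzyme-free and DMSO wells / Replicates: each compound tested once, singlicate / Schedule: enzyme reaction with compound for 2 h at 37 °C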
# PAFAH1B3 conf FP: confirmation of human PAFAH1B3 inhibitors; shares compounds with PAFAH1B3 inh; recombinant PAFAH1B3, FP-Rh activity-based probe, fluorescence polarization; inhibition, % at 3.39 µM; hit rate 30% among 390;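 active = average inhibition over triplicate runs above the hit cutoff set in the earlier primary screen, cut at about 25% in these data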;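 also: 0% = enzyme with DMSO and 100% = wells lacking PAFAH1B3 protein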
# TDP2 confirm: human TDP2 inhibition, confirmation. shares compounds with TDP2 absorb. recombinant human TDP2, absorbance read-out. inhibition, % at 12.8 µM. hit rate 22% among 1,100. AID 743263; in the data active = inhibition above about 25%;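 also: 0% = vehicle with enzyme and 100% = no enzyme buffer only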
# An asterisk follows results filed as active; / = no result given. Hits are enriched below; roughly 2.3% of the tested compounds scored in any of these assays.
SMILES,PAFAH1B3 inh,Apaf1 inhib,PAFAH2 inh,PAFAH1B2 inh,TDP2 absorb,PAFAH1B3 conf FP,others
COc1ccc(Cn2cc(CN3[C@@H](CC(C)C)COc4cccc(F)c4S3(=O)=O)nn2)cc1,/,/,/,/,-9.6,/,
CCCNC(=O)c1ccc2c(=O)c(O)c(-c3ccc(C)cc3)[nH]c2c1,26.8*,-6.9,-20.0,10.2,-0.5,6.5,
O=C1c2ccccc2C(=O)c2c(O)c(O)cc(O)c21,39.7*,15.0,19.1,16.3,8.5,29.4*,
COc1ccc(N(CC(=O)NCCSCc2ccc(C)cc2)S(=O)(=O)c2ccccc2)cc1,8.9,26.9,-1.8,10.0,-7.6,/,
O=C(Nc1ccc(O)cc1)C1CC=CCC1 (stereo unspecified),27.4*,-1.7,25.6,12.6,-2.4,12.2,
COC(=O)[C@]12CCCCC=C1N(Cc1ccc(OC)cc1)C(=O)[C@@H]2CC(=O)NCCCN1CCCC1=O,/,/,/,/,0.2,/,
O=C(NCCc1ccccc1)C(=O)NCC1OCCCN1S(=O)(=O)c1cc(F)ccc1F (stereo unspecified),6.1,5.1,1.8,8.5,-2.3,/,
Cc1ccc(C(=O)N/C(=C\c2cn(C)c3ccccc23)C(=O)NCCCN2CCOCC2)cc1,3.0,-3.4,7.5,1.6,0.9,/,
Cc1cccc(C2Nc3cccc4cccc(c34)N2)c1,30.6*,14.1,6.1,9.3,-8.2,9.4,
CCOc1ccc(NC2=CC(=O)C(=O)c3ccccc32)cc1,49.5*,/,13.7,14.5,32.3*,31.4*,TDP2 confirm=39.6*
O=C(NC(=S)Nc1cc(S(=O)(=O)N2CCOCC2)ccc1N1CCOCC1)c1ccco1,-6.2,7.9,8.9,0.9,7.8,/,
O=C(NCC1CCCO1)c1sc(=S)n2c1[nH]c(=O)c1ccc(C(=O)N3CCCCC3)cc12 (stereo unspecified),25.6*,4.7,21.0,20.2,4.9,29.1*,
O=C(CN1CCCc2ccccc21)N/N=C/c1c(O)ccc2ccccc12,30.8*,21.5,21.9,12.8,-8.7,14.5,
COc1ccc(OC)c(S(=O)(=O)N(CCc2ccc(OC)c(OC)c2)Cc2cccs2)c1,/,/,/,/,4.2,/,
c1ccc(C[C@H]2CN=C(Nc3ccccc3)N2CCC2CCCC2)cc1,-1.4,23.4,-0.5,-4.9,-23.1,/,
Cc1ccc(-n2[nH]c(C)c(/C=N/NC(=O)c3ccc(O)cc3O)c2=O)cc1,26.7*,11.1,6.7,14.4,/,14.3,
C[C@H]1[C@@H](N(C)Cc2cccs2)CC[C@@]23CCCN2C(=O)CCC[C@@H]13,/,/,/,/,10.9,/,
COC(=O)[C@]12C[C@H](CC(=O)NCC3CCCCC3)C(=O)N(Cc3ccc(Cl)cc3Cl)C1=C[C@H](COCc1ccccc1)O[C@@H]2C,/,/,/,/,-3.3,/,
COCCCNC(=S)N1CCCN(c2nc3cc(C)c(C)cc3cc2C#N)CC1,26.2*,19.6,2.0,9.7,-9.5,4.0,
Cc1cccc(C(=O)Oc2ccc(/C=N/NC(=O)c3cc(O)cc(O)c3)cc2)c1,26.3*,22.9,-16.6,5.1,-2.4,12.0,
CCCCn1c(N)c(N(CCC(C)C)C(=O)COC(=O)c2ccc([N+](=O)[O-])s2)c(=O)[nH]c1=O,29.6*,9.5,25.0,13.1,18.6,21.8,
Cc1ccc(-c2[nH]c3cc(C(N)=O)ccc3c(=O)c2O)cc1,29.3*,3.3,-19.8,11.2,-21.3,23.1,
O=C(COC(=O)c1ccc2ncsc2c1)NC(=O)c1ccccc1,-5.2,5.6,3.9,4.5,11.3,/,
CCOc1ccc(Oc2c(Cl)cnn(Cc3cccc4ccccc34)c2=O)cc1,/,/,/,/,-1.6,/,
O=c1cc(-c2ccc(O)c(O)c2)oc2c(C3O[C@H](CO)[C@@H](O)[C@H](O)[C@H]3O)c(O)cc(O)c12 (stereo partly specified),30.1*,-5.7,-2.8,1.6,-12.2,10.9,
SMILES,PAFAH1B3 inh,Apaf1 inhib,PAFAH2 inh,PAFAH1B2 inh,TDP2 absorb,PAFAH1B3 conf FP,others
O=C(NC1CCCCN(Cc2cccc(Cl)c2)C1=O)c1ccc2ccccc2c1 (stereo unspecified),/,/,/,/,-5.0,/,
O=S(=O)(N[C@@H]1CCCC[C@@H]1N1CCOCC1)c1ccc(Cl)cc1,/,/,/,/,3.4,/,
Cc1nc(N)sc1-c1csc(Nc2cccc(C(=O)O)c2)n1,29.1*,-0.7,8.7,10.8,13.7,8.4,
CCCCCN1CCCCC(NC(=O)CSc2ccccc2)C1=O (stereo unspecified),/,/,/,/,8.0,/,
S=C(Nc1ccc2nsnc2c1)N1CCCCC1,51.0*,/,14.7,12.0,75.9*,8.9,TDP2 confirm=54.4*
O=C1C=C(Nc2cccnc2)c2ccccc2C1=O,52.6*,/,8.3,8.0,71.8*,27.4*,TDP2 confirm=59.0*
C[C@@H]1CCCN1c1cccc2c1S(=O)(=O)N(C1CC1)CCCO2,/,/,/,/,-6.0,/,
CCOC(=O)c1ccccc1NC(=O)COC(=O)CC1CCCCC1,1.6,19.7,0.9,-1.0,-3.3,/,
Cc1ccc2[nH]c(=O)c(C(c3nnnn3Cc3ccccc3)N3CCc4ccccc43)cc2c1 (stereo unspecified),4.1,28.6,0.7,9.4,0.2,/,
COc1cc(Cl)c(NC2=CC(=O)C(=O)c3ccccc32)c(OC)c1,35.2*,91.9*,13.3,14.7,7.5,29.3*,
Cc1cc(=O)[nH]c(SCC(=O)Nc2cccc(Cl)c2F)n1,/,/,/,/,-3.1,/,
CCCCCN1CCCCC(NC(=O)c2ccc3ccccc3c2)C1=O (stereo unspecified),/,/,/,/,5.3,/,
CC(=O)c1c(C)[nH]c(C(=O)Nc2ccc(Cl)c(S(=O)(=O)N3CCOCC3)c2)c1C,27.9*,11.0,2.1,8.1,-1.3,5.4,
CC(=O)c1ccc(NC(=O)CNC2CCCCC2)cc1,30.5*,12.4,21.7,16.4,26.3*,6.3,TDP2 confirm=2.1
O=C1C=C(O)c2[nH]c(=O)ccc2C1=O,53.2*,/,13.6,21.0,41.2*,16.1,TDP2 confirm=41.8*
O=S(=O)(Nc1c(S(=O)(=O)c2ccccc2)c2nc3ccccc3nc2n1C1CCCCC1)c1ccccc1,59.7*,/,10.2,21.4,88.9*,9.0,TDP2 confirm=84.1*
c1cc2c3c(cccc3c1)NC(c1ccc3c(c1)OCO3)N2,28.5*,18.3,13.6,13.1,6.7,10.4,
Cc1cccc(Cn2nnc3c2C(=O)c2ccccc2C3=O)c1,30.3*,34.0,6.9,9.7,-7.1,9.4,
Cc1ccc(NC(=O)c2ccc(CS(=O)(=O)Cc3ccccc3C)o2)cc1C,/,/,/,/,6.0,/,
O=C(CCNS(=O)(=O)c1ccc(Cl)cc1)OCC(=O)N1CCN(C(=O)c2ccco2)CC1,2.7,5.0,-1.6,3.7,18.0,/,
CNC1=C(N(C(C)=O)c2ccc(Br)cc2)C(=O)c2ccccc2C1=O,38.1*,/,-2.4,-2.5,52.7*,17.4,
CCN1CCN(CC(=O)Nc2nc3ccccc3s2)CC1,8.2,-10.6,-4.9,0.5,18.2,/,
NS(=O)(=O)c1ccc(-c2ccc(/C=C3\NC(=S)NC3=O)o2)cc1,34.0*,8.2,-1.5,2.5,0.8,11.7,
